Source: ChEMBL document CHEMBL1151746, “Antitumor agents 6. Synthesis, structure-activity relationships, and biological evaluation of spiro[imidazolidine-4,3'-thieno[2,3-g]quinoline]-tetraones and spiro[thieno[2,3-g]quinoline-3,5'-[1,2,4]triazinane]-tetraones with potent antiproliferative activity” (J Med Chem, 2008)
Activity calls are given as the source filed them. The rule behind the calls is not given here.

What was measured:
[1] = molecular target: T1, DNA topoisomerase 1 (Homo sapiens) (UniProt P11387); test: Inhibition of DNA topoisomerase 1-mediated supercoiled pBR322 DNA relaxation at 5 to 10 uM by agarose gel electrophoresis
T1 sequence (whole entry): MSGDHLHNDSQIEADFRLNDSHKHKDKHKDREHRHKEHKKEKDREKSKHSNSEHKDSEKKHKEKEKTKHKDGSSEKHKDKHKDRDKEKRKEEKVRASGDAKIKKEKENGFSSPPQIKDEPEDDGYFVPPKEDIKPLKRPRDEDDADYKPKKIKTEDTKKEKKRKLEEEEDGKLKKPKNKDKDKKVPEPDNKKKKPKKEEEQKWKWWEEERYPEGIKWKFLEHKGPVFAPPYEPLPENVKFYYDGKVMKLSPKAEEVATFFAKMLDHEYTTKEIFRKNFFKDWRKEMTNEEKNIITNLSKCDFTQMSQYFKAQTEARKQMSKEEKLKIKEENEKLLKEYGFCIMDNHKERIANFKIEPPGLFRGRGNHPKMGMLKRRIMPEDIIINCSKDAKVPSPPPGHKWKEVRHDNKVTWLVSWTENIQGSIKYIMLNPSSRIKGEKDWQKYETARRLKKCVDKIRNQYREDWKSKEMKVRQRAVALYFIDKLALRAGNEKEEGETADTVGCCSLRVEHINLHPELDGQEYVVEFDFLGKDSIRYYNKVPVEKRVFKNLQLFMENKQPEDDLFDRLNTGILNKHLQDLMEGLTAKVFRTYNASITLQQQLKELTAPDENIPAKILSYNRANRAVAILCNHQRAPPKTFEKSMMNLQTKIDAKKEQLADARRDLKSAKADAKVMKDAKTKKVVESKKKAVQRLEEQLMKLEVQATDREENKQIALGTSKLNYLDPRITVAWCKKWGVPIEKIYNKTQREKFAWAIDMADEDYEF

[2] = system: HeLa; test: Antiproliferative activity against human HeLa cells after 96 hrs by MTT assay; assay type: functional, cell-based
Summary of the method: (§1)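 Solid-tumor cells in their specific media with 10% FCS were seeded at 5 × 10⁴ cells/mL and left to adhere 16 h. Serially diluted compound was then added (DMSO solution at 200 µM, diluted in medium). MTT viability was read 4 days later. IC50 came from linear regression against untreated controls, which grew at least three rounds, as the mean of three independent determinations.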

[3] = system: ACHN; test: Antiproliferative activity against human ACHN cells after 96 hrs by MTT assay; assay type: functional, cell-based; summary of the method: as §1
[4] = system: MRC5; test: Antiproliferative activity against human MRC5 cells after 96 hrs by MTT assay; assay type: cell-based; details: MRC5, 96 h
Summary of the method: (§2)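 Exponentially growing cells in RPMI 1640 with 10% FCS were resuspended at 1 × 10⁵ cells/mL in RPMI containing serial dilutions of compound (DMSO solution at 200 µM, diluted in medium). After 96 h at 37 °C, viability was read by MTT. Growth was taken as % of untreated controls, which grew at least three rounds. IC50 came from linear regression, as the mean of three independent determinations.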

[5] = system: CCRF-CEM; test: Antiproliferative activity against human CCRF-CEM cells after 96 hrs by MTT assay; assay type: functional, cell-based; summary of the method: as §2
[6] = system: CCRF-SB; test: Antiproliferative activity against human CCRF-SB cells after 96 hrs by MTT assay; assay type: functional, cell-based; summary of the method: as §2
[7] = system: HT-29; test: Antiproliferative activity against human HT-29 cells after 96 hrs by MTT assay; assay type: functional, cell-based; details: Homo sapiens, HT-29, 96 h; summary of the method: as §1
[8] = molecular target: DNA topoisomerase 2-alpha (Homo sapiens) (UniProt P11388); test: Inhibition of DNA topoisomerase 2-mediated negatively supercoiled pBR322 relaxation
Sequence of DNA topoisomerase 2-alpha (Homo sapiens) (P11388 whole entry): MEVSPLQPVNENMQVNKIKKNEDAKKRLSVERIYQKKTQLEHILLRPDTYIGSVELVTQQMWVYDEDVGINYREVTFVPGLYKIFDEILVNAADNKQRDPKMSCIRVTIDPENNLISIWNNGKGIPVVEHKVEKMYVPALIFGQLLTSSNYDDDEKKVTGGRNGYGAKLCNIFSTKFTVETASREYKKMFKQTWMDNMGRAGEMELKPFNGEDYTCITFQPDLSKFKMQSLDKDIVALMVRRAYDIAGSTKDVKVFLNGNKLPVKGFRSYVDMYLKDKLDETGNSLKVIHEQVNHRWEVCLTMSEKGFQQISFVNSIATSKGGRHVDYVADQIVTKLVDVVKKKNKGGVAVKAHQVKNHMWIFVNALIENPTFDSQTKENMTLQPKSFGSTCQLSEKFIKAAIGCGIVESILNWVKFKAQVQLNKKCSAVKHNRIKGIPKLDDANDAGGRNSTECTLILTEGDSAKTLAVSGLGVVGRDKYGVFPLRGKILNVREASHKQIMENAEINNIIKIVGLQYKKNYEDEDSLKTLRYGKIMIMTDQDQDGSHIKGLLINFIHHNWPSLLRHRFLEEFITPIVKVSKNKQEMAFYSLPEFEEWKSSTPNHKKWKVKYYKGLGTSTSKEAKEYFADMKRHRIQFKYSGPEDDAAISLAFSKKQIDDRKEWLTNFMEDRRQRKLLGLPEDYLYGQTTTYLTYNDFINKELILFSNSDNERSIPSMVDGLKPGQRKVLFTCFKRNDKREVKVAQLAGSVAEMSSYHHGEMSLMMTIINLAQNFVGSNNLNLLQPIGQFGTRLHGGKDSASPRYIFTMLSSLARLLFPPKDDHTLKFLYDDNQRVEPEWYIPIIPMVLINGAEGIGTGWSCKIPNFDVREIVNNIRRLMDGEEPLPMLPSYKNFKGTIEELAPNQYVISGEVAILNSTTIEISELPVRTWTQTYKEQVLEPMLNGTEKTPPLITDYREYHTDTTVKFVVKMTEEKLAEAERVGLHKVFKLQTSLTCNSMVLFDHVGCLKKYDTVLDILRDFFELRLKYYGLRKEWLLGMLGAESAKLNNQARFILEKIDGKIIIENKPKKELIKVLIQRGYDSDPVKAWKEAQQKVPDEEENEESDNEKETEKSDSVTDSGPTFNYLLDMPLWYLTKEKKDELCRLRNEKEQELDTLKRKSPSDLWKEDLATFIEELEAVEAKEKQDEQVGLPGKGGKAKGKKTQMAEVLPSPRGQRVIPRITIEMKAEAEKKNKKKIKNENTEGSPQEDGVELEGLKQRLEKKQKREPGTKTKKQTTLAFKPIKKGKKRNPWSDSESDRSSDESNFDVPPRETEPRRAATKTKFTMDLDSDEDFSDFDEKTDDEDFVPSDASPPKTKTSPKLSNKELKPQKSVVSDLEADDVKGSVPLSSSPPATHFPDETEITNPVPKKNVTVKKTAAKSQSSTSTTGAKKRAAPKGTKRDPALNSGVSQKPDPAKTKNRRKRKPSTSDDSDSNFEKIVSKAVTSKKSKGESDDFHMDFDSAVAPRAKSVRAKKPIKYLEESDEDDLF

[9] = system: MCF7; test: Antiproliferative activity against human MCF7 cells after 96 hrs by MTT assay; assay type: functional, cell-based; details: MCF7, 96 h; summary of the method: as §1
[10] = system: SF-268; test: Antiproliferative activity against human SF-268 cells after 96 hrs by MTT assay; assay type: functional, cell-based; details: SF-268, 96 h; summary of the method: as §1
[11] = system: XF498; test: Antiproliferative activity against human XF498 cells after 96 hrs by MTT assay; assay type: functional, cell-based; details: XF498, 96 h; summary of the method: as §1
[12] = system: MT4; test: Antiproliferative activity against human MT4 cells after 96 hrs by MTT assay; assay type: functional, cell-based; details: Homo sapiens, MT4, 96 h; summary of the method: as §2
[13] = molecular target: T1, DNA topoisomerase 1 (Homo sapiens); test: Inhibition of DNA topoisomerase 1-mediated supercoiled pBR322 DNA relaxation at 25 uM by agarose gel electrophoresis
[14] = molecular target: T1, DNA topoisomerase 1 (Homo sapiens); test: Inhibition of DNA topoisomerase 1-mediated supercoiled pBR322 DNA relaxation at 5 uM by agarose gel electrophoresis
[15] = molecular target: T2, DNA ligase (Enterobacteria phage T4) (UniProt P00970); test: Inhibition of T4 DNA ligase by DNA unwinding assay; details: Tequatrovirus T4
T2 sequence (whole entry): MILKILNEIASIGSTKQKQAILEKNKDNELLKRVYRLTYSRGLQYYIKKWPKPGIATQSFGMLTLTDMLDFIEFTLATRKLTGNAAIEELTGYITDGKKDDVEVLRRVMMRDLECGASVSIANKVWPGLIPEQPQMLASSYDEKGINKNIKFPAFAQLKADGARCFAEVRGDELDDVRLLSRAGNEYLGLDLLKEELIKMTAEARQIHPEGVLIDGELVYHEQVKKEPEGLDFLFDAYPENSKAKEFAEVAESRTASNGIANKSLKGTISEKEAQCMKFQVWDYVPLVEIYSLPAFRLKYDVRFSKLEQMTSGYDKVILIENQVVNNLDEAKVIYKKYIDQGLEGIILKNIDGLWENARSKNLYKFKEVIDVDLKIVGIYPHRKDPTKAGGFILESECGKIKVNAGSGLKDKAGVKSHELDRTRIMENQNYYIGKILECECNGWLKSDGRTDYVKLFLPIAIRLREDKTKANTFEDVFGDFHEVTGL
Summary of the method: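 EcoRI-linearized pBR322 (0.1 µg) in 30 mM Tris-HCl pH 7.8, 10 mM MgCl2, 10 mM DTT and 0.5 mM ATP was equilibrated with compound 30 min at 20 °C. Excess T4 DNA ligase was then added for 30 min at 20 °C, and reactions were stopped at 55 °C. After phenol extraction, products were resolved on 1% agarose gels.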

Row | SMILES | Activity [1] | IC50 [2] | IC50 [3] | IC50 [4] | IC50 [5] | IC50 [6] | IC50 [7] | Activity [8] | IC50 [9] | IC50 [10] | IC50 [11] | IC50 [12] | Activity [13] | Activity [14] | Activity [15]
1 | CCCc1ccc(N2C(=O)NC3(CSC4=C3C(=O)c3ncccc3C4=O)C2=O)cc1 (racemic) | inactive | 0.005 µM | 0.001 µM | 0.85 µM | 0.001 µM | 0.002 µM | 0.001 µM | Dose-dependent effect | 0.002 µM | 0.3 µM | 0.45 µM | 0.001 µM | – | – | –
2 | COc1cccc2c1C(=O)c1c(O)c3c(c(O)c1C2=O)C[C@@](O)(C(=O)CO)C[C@@H]3O[C@H]1C[C@H](N)[C@H](O)[C@H](C)O1 [DOXORUBICIN] | – | – | – | 0.3 µM | 0.02 µM | – | 0.002 µM | – | – | 0.2 µM | 0.16 µM | 0.003 µM | Active | Active | Active
3 | CN(C)c1ccc(N2C(=O)NC3(CSC4=C3C(=O)c3ncccc3C4=O)C2=O)cc1 (racemic) | – | 0.01 µM | 0.09 µM | 1 µM | 0.001 µM | 0.001 µM | 0.02 µM | Dose-dependent effect | 0.01 µM | 0.95 µM | 0.8 µM | 0.015 µM | – | – | –
